Source: PubChem BioAssay AID624074 (Broad Institute, 2012)
Activity calls are given as the source filed them.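 Rule for the calls: active = fitted curve reaches a 35% growth drop -35 below twice the top tested dose; inactive = activity in the wrong direction, or the rest.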

Test system: P. aeruginosa PAK ΔmexAB-oprM growth with EDDHA, OD600, 28 h
Assay: efflux-deficient P. aeruginosa PAK growth delay, dose response, whole organism, PAK mexAB-OprM mutant, OD600, EDDHA, dry powder, set 4 (AID 624074)
Details: not given
How it was run: (§1)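 Test system: P. aeruginosa PAK ΔmexAB-oprM bacteria | Also added: 2 µM EDDHA chelator | Schedule: Compound exposure of 28 h at 30 °C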

Compound | AC35
N#CC(c1cccc(Cl)n1)c1ccc(Cl)cc1F (stereo unspecified) | 47.5 µM
N#CC(c1ccc(Cl)cc1)c1cccc(Cl)n1 (stereo unspecified) | 60.3 µM
N#CC(c1ccc(Cl)cc1)c1ncccc1Cl (stereo unspecified) | 56.2 µM
N#CC(c1ccc(Cl)cc1)c1ccc(Cl)cn1 (stereo unspecified) | 72 µM
N#CC(c1ccc(Cl)cc1)c1cccc(C(F)(F)F)n1 (stereo unspecified) | 29 µM
N#CC(c1ccc(F)cc1)c1cccc(C(F)(F)F)n1 (stereo unspecified) | 25.6 µM
N#CC(c1cccc(C(F)(F)F)n1)c1ccc(Cl)cc1F (stereo unspecified) | 37.8 µM

Test system: not listed separately
Assay: as above
Details: P. aeruginosa PAK ΔmexAB-oprM growth with EDDHA, OD600, 28 h; at 100 µM (top of the series)
How it was run: as §1

Compound | activity change, negative = growth inhibition
CCCCC(c1ccc(Cl)cc1)c1nn[nH]n1 (stereo unspecified) | -10.1% (inactive)
CCCCC(C#N)c1ccc(F)cn1 (stereo unspecified) | -15.7% (inactive)
COCCNC(C#N)c1ccc(Cl)cc1 (stereo unspecified) | -1.19% (inactive)
COCCC(C#N)c1ccc(F)cc1 (stereo unspecified) | -11.9% (inactive)
